Results taken from ChEMBL document CHEMBL4020823, “Highly Selective, Potent, and Oral mTOR Inhibitor for Treatment of Cancer as Autophagy Inducer” (J Med Chem, 2018).
Activity calls are given as the source filed them. The rule behind the calls is not given here.

Columns and labels:
HeLa [1] = experiment: Inhibition of mTORC2 in human HeLa cells assessed as reduction in AKT phosphorylation at Ser473 residues at 0.5 to 1 uM by Western blot analysis; type: cell-based
How it was run: (§1)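 Cells treated with the indicated concentrations, then whole-cell lysates immunoblotted. mTORC1 activity read as S6 and 4E-BP1 phosphorylation; mTORC2 activity read as AKT Ser473 phosphorylation. Blocking in 5% skim milk, primary antibodies at 4 °C overnight, peroxidase-conjugated secondary, ECL detection.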

T47D [2] = experiment: Antitumor activity against human T47D cells xenografted in BALB/c nude mouse assessed as decrease in tumor growth at 60 mg/kg, po administered via gavage after 3 weeks relative to control; type: functional; settings: 504 h, read-out: TGI
SiHa [3] = experiment: Cell cycle arrest in human SiHa cells assessed as accumulation at G0/G1 phase at 0.25 to 0.5 uM after 24 hrs by propidium iodide-staining based flow cytometric analysis; type: functional
How it was run: (§2)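 Cells were seeded at 5 × 10^5 cells/mL. At 24 h after plating they were treated with increasing concentrations for 24 h, washed in PBS, and fixed in ice-cold 70% ethanol for at least 24 h. They were stained with propidium iodide plus RNase A for 30 min at 37 °C and analysed by flow cytometry for phase distribution.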

HeLa [4] = experiment: Cell cycle arrest in human HeLa cells assessed as accumulation at G0/G1 phase at 0.5 to 1 uM after 24 hrs by propidium iodide-staining based flow cytometric analysis; type: functional; how it was run: as §2
[5] = Half life in Sprague-Dawley rat at 20 mg/kg, iv administered as single dose by HPLC analysis; type: ADME, organism-based; settings: in vivo
How it was run: (§3)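 Rats fasted overnight, then given one 20 mg/kg dose either iv or po. Blood was collected and centrifuged at once to obtain plasma. Plasma drug levels were measured by HPLC, and PK parameters were derived from the concentration-time data.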

[6] = Clearance in Sprague-Dawley rat at 20 mg/kg, po administered as single dose by HPLC analysis; type: ADME, organism-based; settings: in vivo; how it was run: as §3
[7] = biological target: DNA-dependent protein kinase catalytic subunit (Homo sapiens, UniProt P78527); experiment: Inhibition of full length recombinant human DNA-PK
MDA-MB-231 [8] = experiment: Induction of autophagy in human MDA-MB-231 cells assessed as increase in LC3-2 puncta level after 48 hrs by immunofluorescence staining based microscopic analysis; type: functional, cell-based
How it was run: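 Cells seeded on glass coverslips in complete 1640 or DMEM and incubated with inhibitors at different concentrations for 48 h. Fixed in 4% paraformaldehyde, permeabilized with 0.15% Triton X-100, blocked in 4% BSA/PBS for 1 h at room temperature. Anti-LC3B (1:200) overnight, then FITC-conjugated secondary, DAPI nuclear stain. LC3B-II puncta viewed by fluorescence microscopy.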

Mus musculus [9] = experiment: Down regulation of 4E-BP1 phosphorylation at Ser65 residues in human T47D cells xenografted in BALB/c nude mouse administered via oral gavage after 3 weeks by hematoxylin and eosine staining based light microscopic assay; type: functional, cell-based
How it was run: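 Tumours from the oral 3-week T-47D xenograft study were formalin-fixed, paraffin-embedded and cut into 5 μm sections. Sections were deparaffinized, rehydrated and incubated overnight at 4 °C with phospho-specific primary antibody at 1:100. Biotin secondary was applied for 1 h at room temperature, then ABC-peroxidase/DAB with hematoxylin counterstain. Sections were viewed by light microscopy.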

Homo sapiens [10] = species: Homo sapiens; experiment: Inhibition of mTORC2 in human MCF7 cells assessed as reduction in AKT phosphorylation at Ser473 residues at 0.25 to 0.5 uM by Western blot analysis; type: cell-based; how it was run: as §1
T47D [11] = experiment: Growth inhibition of human T47D cells after 72 hrs by CCK8 assay; type: functional, cell-based
How it was run: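 Cells were seeded at 2000–3000 per well and grown 24 h in serum-containing medium. They were then exposed to serially diluted compound for 72 h at 37 °C, 5% CO2. CCK8 reagent was added for 1–4 h and absorbance read at 450 nm. Inhibition = (AC − AS)/(AC − Ab) × 100%. IC50 is the average of at least three independent determinations.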

MDA-MB-231 [12] = experiment: Induction of autophagy in human MDA-MB-231 cells assessed as increase in LC3-2 level at 0.25 to 0.5 uM after 48 hrs by Western blot analysis; type: functional, cell-based
How it was run: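 Cells treated with test agents at several concentrations for 2 days (48 h). LC3B-II detected by Western blot on lysates, with β-actin as internal control. Membranes blocked in 5% skim milk, primary antibodies at 4 °C overnight, peroxidase-conjugated anti-mouse or anti-rabbit IgG secondary, ECL detection.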

[13] = Cmax in Sprague-Dawley rat at 20 mg/kg, po administered as single dose by HPLC analysis; type: ADME, organism-based; design: dose 20 mg/kg, route oral; settings: in vivo; how it was run: as §3
[14] = biological target: PI3K p110 beta/p85 beta (Mus musculus) (UniProt Q8BTI9+O08908); experiment: Inhibition of full length recombinant mouse PI3K p110beta/p85beta at 1 uM relative to control; type: protein-complex assay
How it was run: (§4)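 Eurofins KinaseProfiler panel with compound at a single 1 μM concentration. ATP at the Km of each kinase. Result is % inhibition, mean of two independent experiments.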

[15] = Volume of distribution at steady state in Sprague-Dawley rat at 20 mg/kg, iv administered as single dose by HPLC analysis; type: ADME, organism-based; settings: in vivo, read-out: Vdss
How it was run: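 Rats fasted overnight, then given a single 20 mg/kg dose either iv or po. Blood collected and centrifuged immediately to obtain plasma. Plasma drug levels measured by HPLC, and pharmacokinetic parameters derived from both routes.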

SiHa [16] = experiment: Cell cycle arrest in human SiHa cells assessed as decrease in S-phase at 0.25 to 0.5 uM after 24 hrs by propidium iodide-staining based flow cytometric analysis; type: functional; how it was run: as §2
[17] = biological target: PI3-kinase p110-delta/p85-alpha (Homo sapiens) (UniProt P27986+O00329); experiment: Inhibition of full length recombinant human PI3K p110delta/p85alpha at 1 uM relative to control; type: protein-complex assay; how it was run: as §4
Mus musculus [18] = experiment: Toxicity in BALB/c nude mouse xenografted with human T47D cells assessed as decrease in body weight at 15 to 60 mg/kg, po administered via gavage for 3 weeks measured during compound dosing; type: organism-based; settings: in vivo, 504 h
How it was run: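 BALB/c nude mice, 6−8 weeks old, injected subcutaneously with 100 μL T-47D cells at 2 × 10^7 per mL in serum-free medium. At 100−120 mm3, randomized to 5 groups of 5: 15, 30 or 60 mg/kg/d, rapamycin 60 mg/kg/d, or vehicle. Dosed daily by intragastric route in DMSO for 3 weeks. Side effects checked daily; body weight every other day.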

mTOR/FKBP12A/FKBP12B = mTOR/FKBP12A/FKBP12B (Homo sapiens, UniProt P42345+P62942+P68106); experiment: Inhibition of full length recombinant human mTOR/FKBP12; type: protein-complex assay
[19] = biological target: PI3K p110 delta/p85 alpha (Mus musculus) (UniProt P26450+O35904); experiment: Inhibition of full length recombinant mouse PI3K p110delta/p85alpha at 1 uM relative to control; type: protein-complex assay; how it was run: as §4
Homo sapiens [20] = species: Homo sapiens; experiment: Inhibition of mTORC1 in human MCF7 cells assessed as reduction in 4E-BP1 phosphorylation at Thr37/46 residues at 0.25 to 0.5 uM by Western blot analysis; type: cell-based; how it was run: as §1
MDA-MB-231 [21] = experiment: Cell cycle arrest in human MDA-MB-231 cells assessed as accumulation at G0/G1 phase at 0.25 to 0.5 uM after 24 hrs by propidium iodide-staining based flow cytometric analysis; type: functional; how it was run: as §2

Sequence of mTOR/FKBP12A/FKBP12B (P62942 2-108 limits assumed, other chains not shown): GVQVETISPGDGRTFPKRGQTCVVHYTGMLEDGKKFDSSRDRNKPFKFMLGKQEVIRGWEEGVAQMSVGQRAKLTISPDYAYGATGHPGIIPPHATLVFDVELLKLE
Sequence of mTOR/FKBP12A/FKBP12B (P68106 whole entry, other chains not shown): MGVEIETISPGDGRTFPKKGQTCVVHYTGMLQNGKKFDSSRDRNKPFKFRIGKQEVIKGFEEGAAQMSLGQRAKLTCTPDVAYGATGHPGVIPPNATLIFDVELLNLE
Sequence of DNA-dependent protein kinase catalytic subunit (P78527 whole entry): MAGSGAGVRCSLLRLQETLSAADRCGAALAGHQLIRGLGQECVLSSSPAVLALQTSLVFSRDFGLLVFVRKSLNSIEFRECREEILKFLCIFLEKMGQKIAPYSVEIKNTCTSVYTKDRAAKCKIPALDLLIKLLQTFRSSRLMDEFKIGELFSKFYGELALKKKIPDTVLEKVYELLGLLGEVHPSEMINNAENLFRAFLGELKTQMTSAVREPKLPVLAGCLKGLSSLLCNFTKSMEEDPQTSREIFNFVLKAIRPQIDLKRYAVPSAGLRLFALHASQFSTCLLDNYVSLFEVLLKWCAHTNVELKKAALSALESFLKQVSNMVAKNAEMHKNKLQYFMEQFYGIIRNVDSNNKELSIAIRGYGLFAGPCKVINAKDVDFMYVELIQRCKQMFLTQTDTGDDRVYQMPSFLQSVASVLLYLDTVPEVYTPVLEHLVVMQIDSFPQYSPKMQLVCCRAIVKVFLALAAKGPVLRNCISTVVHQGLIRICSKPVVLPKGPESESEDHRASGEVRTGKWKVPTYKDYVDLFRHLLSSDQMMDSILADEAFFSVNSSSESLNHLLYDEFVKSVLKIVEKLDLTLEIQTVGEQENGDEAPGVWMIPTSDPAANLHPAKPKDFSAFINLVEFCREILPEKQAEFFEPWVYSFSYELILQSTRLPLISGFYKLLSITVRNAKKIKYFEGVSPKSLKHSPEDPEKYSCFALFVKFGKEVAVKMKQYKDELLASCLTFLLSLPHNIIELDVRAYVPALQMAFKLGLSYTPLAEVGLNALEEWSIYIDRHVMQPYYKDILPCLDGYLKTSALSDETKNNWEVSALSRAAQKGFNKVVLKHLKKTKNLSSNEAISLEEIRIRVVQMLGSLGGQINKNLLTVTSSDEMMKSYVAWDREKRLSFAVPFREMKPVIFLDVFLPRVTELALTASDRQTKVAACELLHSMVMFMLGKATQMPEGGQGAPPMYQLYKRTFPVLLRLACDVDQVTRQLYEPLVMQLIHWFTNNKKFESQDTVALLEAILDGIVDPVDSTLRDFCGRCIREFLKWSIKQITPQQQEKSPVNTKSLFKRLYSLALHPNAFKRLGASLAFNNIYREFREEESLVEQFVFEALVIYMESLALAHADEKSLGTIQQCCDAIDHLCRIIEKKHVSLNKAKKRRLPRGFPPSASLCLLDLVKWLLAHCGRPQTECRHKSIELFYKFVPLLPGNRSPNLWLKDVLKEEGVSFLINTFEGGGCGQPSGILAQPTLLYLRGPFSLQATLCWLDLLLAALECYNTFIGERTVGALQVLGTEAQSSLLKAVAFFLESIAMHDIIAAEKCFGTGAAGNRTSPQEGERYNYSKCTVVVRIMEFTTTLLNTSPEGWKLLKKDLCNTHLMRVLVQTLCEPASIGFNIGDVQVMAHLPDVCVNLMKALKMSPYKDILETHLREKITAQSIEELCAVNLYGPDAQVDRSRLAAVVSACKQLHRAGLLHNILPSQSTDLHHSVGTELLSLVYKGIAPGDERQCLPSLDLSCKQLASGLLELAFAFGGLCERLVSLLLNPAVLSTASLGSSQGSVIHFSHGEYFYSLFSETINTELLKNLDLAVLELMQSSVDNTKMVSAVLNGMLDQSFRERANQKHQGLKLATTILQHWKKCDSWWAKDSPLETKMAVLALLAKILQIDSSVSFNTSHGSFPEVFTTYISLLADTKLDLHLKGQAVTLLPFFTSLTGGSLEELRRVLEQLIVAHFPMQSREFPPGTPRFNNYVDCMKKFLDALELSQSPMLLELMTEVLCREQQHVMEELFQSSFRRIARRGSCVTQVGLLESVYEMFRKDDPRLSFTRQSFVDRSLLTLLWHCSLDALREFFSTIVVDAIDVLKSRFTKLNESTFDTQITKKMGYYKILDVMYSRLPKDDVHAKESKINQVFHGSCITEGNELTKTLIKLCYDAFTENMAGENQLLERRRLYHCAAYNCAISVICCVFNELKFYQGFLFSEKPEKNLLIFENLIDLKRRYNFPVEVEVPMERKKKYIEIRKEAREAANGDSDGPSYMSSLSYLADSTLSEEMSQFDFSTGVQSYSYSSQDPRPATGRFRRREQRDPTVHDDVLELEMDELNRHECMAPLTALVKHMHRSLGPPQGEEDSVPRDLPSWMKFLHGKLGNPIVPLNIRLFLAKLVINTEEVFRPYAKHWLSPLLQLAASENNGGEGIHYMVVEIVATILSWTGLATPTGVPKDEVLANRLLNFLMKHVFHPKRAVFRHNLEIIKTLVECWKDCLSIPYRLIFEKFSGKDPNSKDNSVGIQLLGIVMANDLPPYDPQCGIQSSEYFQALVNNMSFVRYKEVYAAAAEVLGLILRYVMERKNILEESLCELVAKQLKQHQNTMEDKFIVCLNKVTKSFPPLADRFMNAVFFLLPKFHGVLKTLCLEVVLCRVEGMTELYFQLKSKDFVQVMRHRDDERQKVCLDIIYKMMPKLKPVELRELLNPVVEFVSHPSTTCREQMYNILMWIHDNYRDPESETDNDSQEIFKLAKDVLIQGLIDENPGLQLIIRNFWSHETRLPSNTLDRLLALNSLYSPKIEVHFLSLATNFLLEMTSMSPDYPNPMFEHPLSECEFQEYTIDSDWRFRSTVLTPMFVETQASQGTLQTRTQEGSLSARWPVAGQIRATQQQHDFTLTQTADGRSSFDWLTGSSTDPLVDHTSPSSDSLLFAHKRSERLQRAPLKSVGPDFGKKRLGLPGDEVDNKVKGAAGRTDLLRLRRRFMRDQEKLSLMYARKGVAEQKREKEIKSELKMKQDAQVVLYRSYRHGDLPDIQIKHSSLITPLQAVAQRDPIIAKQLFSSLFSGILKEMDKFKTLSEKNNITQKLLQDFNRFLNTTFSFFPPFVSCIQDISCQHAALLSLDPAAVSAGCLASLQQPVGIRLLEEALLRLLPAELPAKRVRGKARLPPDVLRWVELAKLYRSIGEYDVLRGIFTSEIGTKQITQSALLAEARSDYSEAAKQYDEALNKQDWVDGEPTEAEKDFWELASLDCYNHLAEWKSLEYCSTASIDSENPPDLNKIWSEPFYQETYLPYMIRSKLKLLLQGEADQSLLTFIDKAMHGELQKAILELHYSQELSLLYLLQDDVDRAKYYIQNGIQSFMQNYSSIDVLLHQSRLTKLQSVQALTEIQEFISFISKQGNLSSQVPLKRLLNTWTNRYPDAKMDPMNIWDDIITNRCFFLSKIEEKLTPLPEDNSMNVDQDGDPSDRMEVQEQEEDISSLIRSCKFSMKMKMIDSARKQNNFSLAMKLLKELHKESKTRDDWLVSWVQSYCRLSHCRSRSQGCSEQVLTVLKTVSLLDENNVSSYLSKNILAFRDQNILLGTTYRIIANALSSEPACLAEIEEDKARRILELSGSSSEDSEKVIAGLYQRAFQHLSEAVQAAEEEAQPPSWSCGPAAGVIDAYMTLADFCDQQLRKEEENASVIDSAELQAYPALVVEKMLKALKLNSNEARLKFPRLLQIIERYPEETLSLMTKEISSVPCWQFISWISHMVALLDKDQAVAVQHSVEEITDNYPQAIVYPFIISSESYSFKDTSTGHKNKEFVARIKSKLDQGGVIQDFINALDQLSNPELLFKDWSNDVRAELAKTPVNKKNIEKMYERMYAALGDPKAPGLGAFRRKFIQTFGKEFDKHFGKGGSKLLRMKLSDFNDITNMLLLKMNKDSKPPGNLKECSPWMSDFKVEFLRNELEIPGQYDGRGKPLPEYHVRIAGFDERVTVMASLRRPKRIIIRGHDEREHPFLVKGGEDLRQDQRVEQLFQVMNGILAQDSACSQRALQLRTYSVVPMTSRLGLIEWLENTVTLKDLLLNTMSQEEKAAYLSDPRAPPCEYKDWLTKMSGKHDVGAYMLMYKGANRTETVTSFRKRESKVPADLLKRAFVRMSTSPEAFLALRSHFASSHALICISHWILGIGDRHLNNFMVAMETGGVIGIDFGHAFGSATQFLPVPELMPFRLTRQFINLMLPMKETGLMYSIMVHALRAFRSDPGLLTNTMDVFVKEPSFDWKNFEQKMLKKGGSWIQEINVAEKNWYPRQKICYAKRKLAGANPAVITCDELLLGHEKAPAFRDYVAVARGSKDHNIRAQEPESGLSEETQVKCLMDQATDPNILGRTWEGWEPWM

half-life [5]: 7.57 h
CL/F [6]: 58.5 mL/min/kg
IC50 [7]: 26 nM
IC50 (T47D [11]): 205 nM
Cmax [13]: 807 ng/mL
inhibition [14]: 8%
Vd [15]: 16.7 L/kg
inhibition [17]: 9%
IC50 (mTOR/FKBP12A/FKBP12B): 8 nM
inhibition [19]: 4%
Structure (SMILES): N#CCN1CCC(n2c(=O)cnc3cnc4ccc(-c5ccc(N)nc5)cc4c32)CC1
inhibition (HeLa [1]): Active
inhibition in vivo at 60 mg/kg (T47D [2]): 83.7%
Activity (SiHa [3]): Active
Activity (HeLa [4]): Active
Activity (MDA-MB-231 [8]): Dose-dependent effect
Activity (Mus musculus [9]): Dose-dependent effect
inhibition (Homo sapiens [10]): Active
Activity (MDA-MB-231 [12]): Active
Activity (SiHa [16]): Active
Activity (Mus musculus [18]): Non-Toxic
inhibition (Homo sapiens [20]): Active
Activity (MDA-MB-231 [21]): Active
